# Only some compounds are listed: those with a hit (about 2.3% of all), similar ones and a draw of the others.
# TRPC6 act = mouse TRPC6 channel activation. Q61143. HEK293-TRPC6 membrane potential dye fluorescence; hits give high values. B-score at 10 µM. 0.13% of 310,000 active;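 active = B-score of the integrated fluorescence ratio above library mean plus 3 SD, and starting fluorescence ratio within library mean plus 5 SD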;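 also: higher score means more depolarization so channel activation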
# TRPC4 PAM = allosterically enhances the mouse TRPC4 cation channel | Q9QUQ5 | HEK293 TRPC4beta/mu-opioid, DAMGO EC20, Fluo-4 Ca2+ flux; hits give high values | B-score at 10 µM | 0.42% of 310,000 active;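 active = B-score of calcium response area above 5 SD of library B-scores, with initial fluorescence ratio within 5 SD of library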
# Target sequence (Q9QUQ5 whole entry, looked up): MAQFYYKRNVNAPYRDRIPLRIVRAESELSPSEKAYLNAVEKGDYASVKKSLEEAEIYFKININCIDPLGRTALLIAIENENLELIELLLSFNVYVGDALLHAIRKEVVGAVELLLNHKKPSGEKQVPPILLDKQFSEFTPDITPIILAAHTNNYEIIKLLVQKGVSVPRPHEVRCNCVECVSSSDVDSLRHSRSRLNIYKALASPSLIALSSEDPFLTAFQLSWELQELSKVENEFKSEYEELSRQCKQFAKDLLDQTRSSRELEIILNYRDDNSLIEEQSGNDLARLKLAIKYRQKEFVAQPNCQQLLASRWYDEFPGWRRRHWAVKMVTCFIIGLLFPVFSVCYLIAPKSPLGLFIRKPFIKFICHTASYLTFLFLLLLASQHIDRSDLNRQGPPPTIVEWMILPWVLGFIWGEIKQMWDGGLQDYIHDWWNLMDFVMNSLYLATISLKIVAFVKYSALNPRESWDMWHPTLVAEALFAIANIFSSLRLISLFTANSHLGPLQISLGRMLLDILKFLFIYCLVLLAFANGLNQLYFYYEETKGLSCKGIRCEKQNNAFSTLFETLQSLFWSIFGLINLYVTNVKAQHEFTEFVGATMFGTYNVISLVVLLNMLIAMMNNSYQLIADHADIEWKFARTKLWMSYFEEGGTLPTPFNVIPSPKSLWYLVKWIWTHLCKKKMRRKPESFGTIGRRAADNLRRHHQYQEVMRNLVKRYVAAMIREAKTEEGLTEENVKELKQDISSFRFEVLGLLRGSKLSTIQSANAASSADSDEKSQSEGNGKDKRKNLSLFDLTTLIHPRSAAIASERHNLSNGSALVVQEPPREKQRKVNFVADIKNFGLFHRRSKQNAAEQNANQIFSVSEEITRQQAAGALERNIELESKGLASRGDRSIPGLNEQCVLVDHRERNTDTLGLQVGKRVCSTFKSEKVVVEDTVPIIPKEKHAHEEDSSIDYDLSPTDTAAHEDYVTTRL
# TRPC4 agonist = activators of mouse TRPC4 channel. B-score at 10 µM. HEK293 TRPC4beta/mu-opioid, Fluo4 calcium fluorescence; hits give high values. 0.49% of 310,000 active;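 active = B-score above 5 SD of library B-scores, and initial fluorescence ratio not above library mean plus 5 SD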;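 also: positive B-score marks a calcium rise read as TRPC4 activation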
#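 Assay system – TRPC4beta and mu-opioid receptor HEK293 stable cells · Measured by – Fluo4 fluorescence, kinetic · Schedule – dye loading 45 min room temperature, 110 s kinetic read · Read-out – B-scored integrated calcium fluorescence ratio · Controls – buffer and maximal DAMGO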
# TRPC6 inh = blocks the mouse TRPC6 cation channel; Q61143; HEK293-TRPC6, membrane potential dye, ACh-evoked depolarization; hits give low values; B-score at 10 µM; 1.1% of 310,000 active; AID 2553;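 active = B-score under library mean minus 3 SD, initial fluorescence not abnormally high, positive integrated signal ratio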;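 also: B-score derived from integrated fluorescence ratio over the kinetic read; more negative B-score means stronger inhibition of depolarization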
# TRPC4 inh = blocks the mouse TRPC4 cation channel | Q9QUQ5 | 0.39% of 300,000 active | HEK293 TRPC4beta/mu-opioid, DAMGO-evoked Fluo4 calcium flux; hits give low values | B-score at 10 µM | AID 2247;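 active = B-score over 3 SD under the library average, no early fluorescence shift, positive overall ratio signal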
#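 Signal: kinetic Fluo4 fluorescence imaging of calcium influx. Material: stable TRPC4beta/mu-opioid receptor HEK293 cells. Probe or stimulus: DAMGO in two steps, submaximal then maximal.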
# Hits are given with their value; – = inactive.
SMILES,TRPC6 act,TRPC4 PAM,TRPC4 agonist,TRPC6 inh,TRPC4 inh
CC1(C)[C@@H](O)CC[C@]2(C)C3C(O)C=C4[C@H]5C[C@@](C)(C(=O)O)CC[C@]5(C)CC[C@]4(C)[C@]3(C)CC[C@@H]12 (stereo partly drawn),–,–,210,–,-6
COc1ccc(C(CNC(=O)c2oc3ccc(OC)cc3c2C)N2CCCC2)cc1 (stereo not drawn),–,–,72,–,–
CCCc1[nH]nc2c1C(Cc1ccccc1)C(C#N)=C(N)O2 (stereo not drawn),–,–,–,–,–
CN(CCNS(=O)(=O)c1ccc2c(c1)oc(=O)n2C)Cc1ccccc1,–,19,–,–,–
CC1CN(C)C(C)c2c1oc1ccc(N)cc21 (stereo not drawn),–,–,239,–,–
CCCC1=Nc2cc(C(=O)N3CCCC3)ccc2Sc2ccc(C)cc21,–,–,54,–,–
Cc1cc(=O)n2nc(N3CCCC(C(=O)Nc4ccc(C)c(C)c4)C3)sc2n1 (stereo not drawn),–,–,–,–,–
Cc1[nH]c2ccccc2c(=O)c1CN1CCCCCC1,–,–,–,–,–
O=C(Nc1ccc(F)cc1)N1CCN(c2nc3ccccc3s2)CC1,–,–,–,–,–
COc1ccc(NC(=O)CN2C(=O)NC(C)(c3ccccc3)C2=O)cc1Cl (stereo not drawn),–,–,–,–,–
COc1ccc(/C=N/Nc2nc3ccccc3s2)cc1O,–,16,–,–,–
Cc1oc(-c2ccccc2F)nc1CS(=O)CC(=O)NC1CC1 (stereo not drawn),–,–,–,–,–
CCN1CCN(c2c(Cl)cccc2NC(=O)c2cc3ccccc3o2)CC1,–,23,–,–,–
CCC(=O)c1cc2c(C)cc(=O)oc2c(C)c1OC(=O)C(C)C,–,–,–,–,-6
CS(=O)(=O)Nc1ccc(-c2cc(/C=C3\SC(N)=NC3=O)c[nH]c2=O)cc1,–,–,–,–,–
CSc1ccc(Cl)c(C(=O)NCCCn2ccnc2)c1,–,–,–,–,–
COC(=O)[C@@]1(Cc2ccc(F)cc2)[C@H]2c3cc(C(=O)N(C)C)n(CCc4ccc(OC)c(Br)c4)c3C[C@H]2CN1C(=O)c1ccccc1,–,–,–,–,–
COCCSc1ccccc1C(=O)N1CCC(Cc2ccccc2)CC1,–,–,44,–,-7
COc1cccc(C(=O)N2CCN(C3CCN(Cc4ccccc4)CC3)CC2)c1OC,–,–,–,–,–
CC(=O)O[C@@H]1[C@@H](OC(C)=O)[C@H](n2ccc3cc([N+](=O)[O-])ccc32)OC[C@@H]1OC(C)=O,–,–,–,–,–
Cc1ccc(Nc2nc3ccccc3c(=O)[nH]2)cc1C,–,–,–,–,–
O=C(Cn1c(NCCCO)nc2ccccc21)c1ccc(Br)cc1,–,–,–,–,-7
C/C=C/Cn1c(SCCCc2ccccc2)nc2c1c(=O)[nH]c(=O)n2C,–,86,–,–,–
COc1ccc(NC(=O)c2ccc(C(=O)c3cc(OC)ccc3OC)cc2)cc1,–,–,–,–,–
CCc1ccc(NC2=NCC(c3ccccc3)S2)cc1 (stereo not drawn),–,12,–,–,–
SMILES,TRPC6 act,TRPC4 PAM,TRPC4 agonist,TRPC6 inh,TRPC4 inh
CCC(O)(c1ccc(OC)cc1)C(CN1CCOCC1)c1ccccc1 (stereo not drawn),–,–,–,–,-6
CCOc1cc(CN2CCN(c3ccc(C(C)=O)cc3)CC2)ccc1OC,–,11,–,–,–
CN1C(=O)c2ccccc2Sc2ccc(C(=O)O)cc21,–,–,–,–,–
Oc1ccc(-c2[nH]ncc2-c2cccc3cccnc23)c(O)c1,–,–,–,–,–
Cc1nn(C)cc1C(C(=O)NC1CCCCC1)N(C(=O)Cc1cccs1)c1ccc(C(C)C)cc1 (stereo not drawn),–,–,44,–,–
Cn1cccc1CNC1CCCCC1,–,–,–,–,–
COc1cc(-c2nc3ccc4ccccc4c3c3c2CCC3)cc(OC)c1OC,–,–,–,–,–
CCOC(=O)c1c(NC(=O)CCNCc2ccco2)sc2c1CCC2,–,11,–,–,–
O=C(c1cccc([N+](=O)[O-])c1)N1CCCC(C(=O)N2CCN(c3ccccc3)CC2)C1 (stereo not drawn),–,–,–,–,–
CN(C)CCCN(Cc1cc2cc3c(cc2[nH]c1=O)OCO3)C(=S)NCc1ccco1,–,–,–,–,-6
O=C(N[C@@H](Cc1ccccc1)C(=O)O)c1cccs1,–,–,–,–,–
CCOC(=O)c1ccc(Cl)c(NC(=O)c2cccnc2)c1,–,–,–,–,–
CCOC(=O)C1CCCN(Cc2ccc(OCC)cc2)C1 (stereo not drawn),–,–,–,–,–
